What all share (assay type): functional, Mesocricetus auratus
Assay [1] has as its system Syrian golden hamster. Nature of the assay: Antihyperlipidemic activity measured by free fatty acid level in golden syrian hamster at 25 mg/kg. Summed up:
(§1)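 High-fat-diet hyperlipidemic male golden Syrian hamsters (120–130 g, n=8 per group) were dosed orally in water vehicle on days 4–10; water-only HFD hamsters served as controls. On day 10, nonfasted blood was drawn into tubes containing 120 µL NaF (4.5 mg/mL) and chilled to 0 C for 15 min. Glycerol and free fatty acids were assayed in this NaF plasma on a clinical chemistry analyser.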

In assay [2] the test system is Syrian golden hamster. Nature of the assay: Antihyperlipidemic activity measured by decrease in triglyceride level in golden syrian hamster at 25 mg/kg relative to control. On the set-up: scale not given: the % may be the effect or the level left. Summed up: (§2)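 Male golden Syrian hamsters (120–130 g), 8 per group, made hyperlipidemic on high fat diet with free access to diet and water throughout. Compound given orally in water from day 4 to day 10 (7 days); HFD hamsters given water only served as controls. On day 10, blood from nonfasted animals was drawn and cooled to 0 C for 15 min. Triglycerides, total cholesterol and HDL cholesterol were measured the same day in plasma without NaF using enzymatic kits.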

Assay [3] deals with Syrian golden hamster. Nature of the assay: Antihyperlipidemic activity measured by triglyceride level in golden syrian hamster at 100 mg/kg, po. Summed up: as §2
Assay [4] has as its system Syrian golden hamster. Nature of the assay: Antihyperlipidemic activity measured by decrease in glycerol level in golden syrian hamster at 100 mg/kg, po relative to control. Also noted: scale not given: the % may be the effect or the level left. Summed up:
as §1

The subject of assay [5] is Syrian golden hamster. As to the kind of experiment: Antihyperlipidemic activity measured by free fatty acid level in golden syrian hamster at 100 mg/kg, po. Summed up:
as §1

For assay [6], the system named is Syrian golden hamster. As to the kind of experiment: Antihyperlipidemic activity measured by cholesterol level in golden syrian hamster at 100 mg/kg, po. Summed up: as §2
Assay [7] relates to Syrian golden hamster. As to the kind of experiment: Antihyperlipidemic activity measured by glycerol level in golden syrian hamster at 25 mg/kg. Summed up:
as §1

The test system of assay [8] is Syrian golden hamster. Nature of the assay: Antihyperlipidemic activity measured by increase in HDL level in golden syrian hamster at 100 mg/kg, po relative to control. Summed up: as §2
Assay [9] deals with Syrian golden hamster. As to the kind of experiment: Antihyperlipidemic activity measured by triglyceride level in golden syrian hamster at 25 mg/kg. Summed up: as §2
The test system of assay [10] is Syrian golden hamster. Nature of the assay: Antihyperlipidemic activity measured by cholesterol level in golden syrian hamster at 25 mg/kg. Summed up: as §2
Assay [11] has as its system Syrian golden hamster. Nature of the assay: Antihyperlipidemic activity measured by HDL level in golden syrian hamster at 100 mg/kg, po. Summed up: as §2
Assay [12] relates to Syrian golden hamster. Nature of the assay: Antihyperlipidemic activity measured by HDL/total cholesterol ratio in golden syrian hamster at 25 mg/kg. Summed up:
as §2

For assay [13], the system named is Syrian golden hamster. Nature of the assay: Antihyperlipidemic activity measured by decrease in HDL level in golden syrian hamster at 25 mg/kg relative to control. Also noted: scale not given: the % may be the effect or the level left. Summed up: as §2
The subject of assay [14] is Syrian golden hamster. As to the kind of experiment: Antihyperlipidemic activity measured by glycerol level in golden syrian hamster at 100 mg/kg, po. Summed up:
as §1

The test system of assay [15] is Syrian golden hamster. Nature of the assay: Antihyperlipidemic activity measured by decrease in glycerol level in golden syrian hamster at 25 mg/kg relative to control. Also noted: scale not given: the % may be the effect or the level left. Summed up: as §1
Assay [16] deals with Syrian golden hamster. As to the kind of experiment: Antihyperlipidemic activity measured by decrease in HDL/total cholesterol ratio in golden syrian hamster at 25 mg/kg relative to control. On the set-up: scale not given: the % may be the effect or the level left. Summed up:
as §2

For assay [17], the system named is Syrian golden hamster. As to the kind of experiment: Antihyperlipidemic activity measured by increase in HDL/total cholesterol ratio in golden syrian hamster at 100 mg/kg, po relative to control. Summed up: as §2
For assay [18], the system named is Syrian golden hamster. As to the kind of experiment: Antihyperlipidemic activity measured by HDL level in golden syrian hamster at 25 mg/kg. Summed up: as §2
Assay [19] relates to Syrian golden hamster. Nature of the assay: Antihyperlipidemic activity measured by decrease in free fatty acid level in golden syrian hamster at 25 mg/kg relative to control. On the set-up: scale not given: the % may be the effect or the level left. Summed up:
as §1

Assay [20] relates to Syrian golden hamster. As to the kind of experiment: Antihyperlipidemic activity measured by decrease in triglyceride level in golden syrian hamster at 100 mg/kg, po relative to control. On the set-up: scale not given: the % may be the effect or the level left. Summed up: as §2
Assay [21] has as its system Syrian golden hamster. Nature of the assay: Antihyperlipidemic activity measured by decrease in cholesterol level in golden syrian hamster at 25 mg/kg relative to control. Also noted: scale not given: the % may be the effect or the level left. Summed up:
as §2

Assay [22] deals with Syrian golden hamster. As to the kind of experiment: Antihyperlipidemic activity measured by HDL/total cholesterol ratio in golden syrian hamster at 100 mg/kg, po. Summed up:
as §2

Assay [23] deals with Syrian golden hamster. Nature of the assay: Antihyperlipidemic activity measured by decrease in cholesterol level in golden syrian hamster at 100 mg/kg, po relative to control. On the set-up: scale not given: the % may be the effect or the level left. Summed up: as §2

For `OC[C@H]1O[C@](O)(CO)[C@@H](O[C@@H]2O[C@H](CO)[C@@H](O[C@@H]3O[C@H](CO)[C@@H](O)[C@H](O)[C@H]3O)[C@H](O)[C@H]2O)[C@@H]1O`, the Activity with Syrian golden hamster [1] stood at 0.648 mM; with Syrian golden hamster [2] it was 29%; with Syrian golden hamster [3], 6.09 mM; in the assay with Syrian golden hamster [4], 4%; in the assay with Syrian golden hamster [5], 726.03 µM; with Syrian golden hamster [6], 9.79 mM. The Activity is 0.77 mM in the assay on Syrian golden hamster [7]; 10% in the assay on Syrian golden hamster [8]; 10.23 mM in the assay on Syrian golden hamster [9]; 10.97 mM in the assay on Syrian golden hamster [10]; 3.4 mM with Syrian golden hamster [11]; 15% with Syrian golden hamster [13]. For the same compound, the Activity is 0.81 mM in the assay on Syrian golden hamster [14]; 8% in the assay on Syrian golden hamster [15]; 11% in the assay on Syrian golden hamster [16]; 29% in the assay on Syrian golden hamster [17]; 2.64 mM with Syrian golden hamster [18]; 10% in the assay with Syrian golden hamster [19]. The Activity in the assay with Syrian golden hamster [20] is listed as 58%; in the assay on Syrian golden hamster [21], 5%; in the assay with Syrian golden hamster [23] it was 15%. For the same compound, the Ratio in the assay with Syrian golden hamster [12] was determined as 0.24; in the assay with Syrian golden hamster [22], 0.34.
